Measured values reported in ChEMBL document CHEMBL1153823, “Design, synthesis, and biological evaluation of new 5-HT4 receptor agonists: application as amyloid cascade modulators and potential therapeutic utility in Alzheimer's disease” (J Med Chem, 2009).
Calls of active or inactive are those of the source. The rule behind the calls is not given here.

How the values were obtained:
[1] = molecular target: T1, 5-hydroxytryptamine receptor 4 (Homo sapiens, UniProt Q13639); test: Displacement of [3H]GR-113808 from human 5HT4 isoform E receptor expressed in rat C6 cells at 10 nM by liquid scintillation counting; format: cell-based
T1 sequence (Q13639 whole entry, canonical isoform): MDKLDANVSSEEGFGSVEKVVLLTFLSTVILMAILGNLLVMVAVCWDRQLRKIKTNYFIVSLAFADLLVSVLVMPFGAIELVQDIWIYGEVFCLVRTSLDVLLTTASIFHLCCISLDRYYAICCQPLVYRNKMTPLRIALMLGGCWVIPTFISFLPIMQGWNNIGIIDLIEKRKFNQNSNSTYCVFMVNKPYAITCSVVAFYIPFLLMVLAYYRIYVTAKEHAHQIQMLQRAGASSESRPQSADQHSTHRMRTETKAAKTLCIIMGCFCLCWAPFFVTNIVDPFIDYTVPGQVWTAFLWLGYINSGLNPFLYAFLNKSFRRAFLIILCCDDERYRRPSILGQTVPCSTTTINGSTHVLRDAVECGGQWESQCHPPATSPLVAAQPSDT

[2] = molecular target: T1, 5-hydroxytryptamine receptor 4; test: Agonist activity at human 5HT4 isoform E receptor expressed in rat C6 cells assessed as cAMP accumulation at 10 nM by radio-immunoassay relative to 5HT; format: functional, cell-based
Procedure, shortened: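 C6 glial cells stably transfected with h5-HT4(e)R, grown to confluence, serum-free 4 h, then preincubated 15 min in serum-free medium with 5 mM theophylline and 10 µM pargyline. […] Stopped with ice-cold perchloric acid; cAMP by radioimmunoassay; response normalized to 5-HT maximum.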

[3] = molecular target: T1, 5-hydroxytryptamine receptor 4; test: Displacement of [3H]GR-113808 from human 5HT4 isoform E receptor expressed in rat C6 cells by liquid scintillation counting; format: cell-based
[4] = molecular target: T1, 5-hydroxytryptamine receptor 4; test: Agonist activity at human 5HT4 isoform E receptor expressed in rat C6 cells assessed as cAMP accumulation by radio-immunoassay relative to 5HT; format: functional, cell-based
Procedure, shortened: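 C6 glial cells stably transfected with h5-HT4(e)R, grown to confluence, serum-free 4 h, then preincubated 15 min in serum-free medium with 5 mM theophylline and 10 µM pargyline.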

[5] = Inhibition of amyloid beta (25-35) polymerization assessed as inhibition of fibril formation by UV-visible measurement
Procedure, shortened: (§1)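 Aβ25-35 (100 µM final) with agonist (10 µM final, added in MeOH) in 10 mM phosphate buffer pH 7.2, prepared at 4 °C. UV-visible spectra 190–600 nm at 15 °C read after 6 h; agonist-alone spectra subtracted, Aβ-alone control run in parallel. At least three independent measurements. IC50 obtained by least-squares sigmoidal fit, for agonists at least as active as curcumin.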

[6] = Inhibition of amyloid beta (25-35) polymerization assessed as inhibition of fibril formation at 10 uM by UV-visible measurement; procedure, shortened: as §1
Mus musculus [7] = test: Increase in sAPPalpha levels in C57BL/6J mouse brain hippocampus at 5 mg/kg, sc after 90 mins by Western blot; format: functional, organism-based; parameters: dose 5 mg/kg
Procedure, shortened: (§2)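 Male C57BL/6j mice, 8 weeks, 23–27 g, 7–9 per group, single subcutaneous dose 5 mg/kg in 0.9% NaCl (saline controls 5 mL/kg). Killed 90 min later. Hippocampus and cortex sonicated in Tris/NaCl with protease inhibitors, spun 100000g 45 min. sAPPα immunoblot, normalized to β-actin densitometry, expressed as % of saline controls. One-way ANOVA with PLSD.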

Mus musculus [8] = test: Increase in sAPPalpha levels in C57BL/6J mouse brain cortex at 5 mg/kg, sc after 90 mins by Western blot; format: functional, organism-based; parameters: dose 5 mg/kg; procedure, shortened: as §2

Activity [1] [%]	Emax [2] [%]	Structure (SMILES)	further results
> 50	> 70	COc1cc(N)c(Cl)cc1C(=O)OCCN1CCC(CNC(=O)CCCNS(=O)(=O)c2ccc(C)cc2)CC1	Ki [3]: 2 nM; EC50 [4]: 68 nM
40	0	COc1cc(N)c(Cl)cc1C(=O)OCCN1CCC(CNC(=O)Cc2ccc(Br)cc2)CC1	–
20	< 10	COc1cc(N)c(Cl)cc1C(=O)OCCN1CCC(CNC(=O)c2cccs2)CC1	–
< 10	–	COc1cc(N)c(Cl)cc1C(=O)OCCN1CCC(NC(=O)c2ccc([N+](=O)[O-])o2)CC1	–
10	0	COc1cc(N)c(Cl)cc1C(=O)OCCN1CCC(CNC(=O)c2ccsc2)CC1	–
10	10	COc1cc(N)c(Cl)cc1C(=O)OCCN1CCC(NC(=O)Cc2ccc(Br)cc2)CC1	–
20	20	COc1cc(N)c(Cl)cc1C(=O)OCCN1CCC(CNC(=O)CCc2ccccc2)CC1	–
30	30	COc1cc(N)c(Cl)cc1C(=O)OCCN1CCC(CNC(=O)CCc2cccs2)CC1	–
20	20	COc1cc(N)c(Cl)cc1C(=O)OCCN1CCC(NC(=O)Cc2ccc([N+](=O)[O-])cc2)CC1	–
20	< 10	CCCC(=O)NCC1CCN(CCOC(=O)c2cc(Cl)c(N)cc2OC)CC1	–
20	0	COc1cc(N)c(Cl)cc1C(=O)OCCN1CCC(CNC(=O)CCCc2ccccc2)CC1	–
> 50	20	COc1cc(N)c(Cl)cc1C(=O)OCCN1CCC(CNC(=O)Cc2ccccc2Cl)CC1	–
40	10	COc1ccc(OC)c(CC(=O)NCC2CCN(CCOC(=O)c3cc(Cl)c(N)cc3OC)CC2)c1	–
40	> 50	COc1cc(N)c(Cl)cc1C(=O)OCCN1CCC(CNC(=O)Cc2ccc([N+](=O)[O-])cc2)CC1	–
20	0	COc1cc(N)c(Cl)cc1C(=O)OCCN1CCC(CNC(=O)c2ccccc2F)CC1	–
30	< 10	COc1cc(N)c(Cl)cc1C(=O)OCCN1CCC(CNC(=O)CSc2ccccc2)CC1	–

Further lines, the compound ahead of its results:

Structure (SMILES)	Activity [1] [%]	Emax [2] [%]	further results
COc1cc(N)c(Cl)cc1C(=O)OCCN1CCC(NC(=O)CSc2ccccc2)CC1	20	< 10	–
COc1cc(N)c(Cl)cc1C(=O)OCCN1CCCCC1	40	45	–
COc1cc(N)c(Cl)cc1C(=O)OCCN1CCC(NC(=O)CCCNCCCc2ccccc2)CC1	–	50	Ki [3]: 12 nM
COc1cc(N)c(Cl)cc1C(=O)OCCN1CCC(CNC(=O)CCC2CCCCC2)CC1	10	> 50	–
COc1cc(N)c(Cl)cc1C(=O)OCCN1CCC(NC(=O)Cc2ccccc2Cl)CC1	10	> 50	Ki [3]: 5 nM; EC50 [4]: 18 nM
COc1cc(N)c(Cl)cc1C(=O)OCCN1CCC(NC(=O)c2ccc(C)nc2O)CC1	< 10	–	–
COc1cc(N)c(Cl)cc1C(=O)OCCN1CCC(NC(=O)c2ccccc2F)CC1	10	10	–
COc1cc(N)c(Cl)cc1C(=O)OCCN1CCC(NC(=O)CCCNS(=O)(=O)c2ccc(C)cc2)CC1	10	10	–
COc1cc(N)c(Cl)cc1C(=O)OCCN1CCC(NC(=O)CCC2CCCCC2)CC1	0	–	–
COc1cc(N)c(Cl)cc1C(=O)OCCN1CCC(CNC(=O)CCCCc2ccccc2)CC1	10	10	–
COc1cc(N)c(Cl)cc1C(=O)OCCN1CCC(NC(=O)c2ccsc2)CC1	10	20	–
COc1cc(N)c(Cl)cc1C(=O)OCCN1CCC(NC(=O)c2cccs2)CC1	20	< 10	–
COc1cc(/C=C/C(=O)CC(=O)/C=C/c2ccc(O)c(OC)c2)ccc1O [CURCUMIN]	–	–	IC50 [5]: 10000 nM; inhibition [6]: 45%
COc1ccc(OC)c(/C=C/C(=O)NCC2CCN(CCOC(=O)c3cc(Cl)c(N)cc3OC)CC2)c1	20	–	–
COc1cc(N)c(Cl)cc1C(=O)OCCN1CCC(CNC(=O)CC2CCCCC2)CC1	20	< -10	–
COc1cc(N)c(Cl)cc1C(=O)OCCN1CCC(NC(=O)CCCNCCCc2ccc(CCCNCCCC(=O)NC3CCN(CCOC(=O)c4cc(Cl)c(N)cc4OC)CC3)cc2)CC1	10	> 50	Ki [3]: 14 nM; EC50 [4]: 9 nM; Activity (Mus musculus [7]): Active; Activity (Mus musculus [8]): Active; IC50 [5]: 9000 nM; inhibition [6]: 49%
COc1cc(N)c(Cl)cc1C(=O)OCCN1CCC(CNC(=O)c2ccc(C)nc2O)CC1	10	10	–
COc1cc(N)c(Cl)cc1C(=O)OCCN1CCC(NC(=O)CCc2ccccc2)CC1	20	< 10	–
CCCC(=O)NC1CCN(CCOC(=O)c2cc(Cl)c(N)cc2OC)CC1	0	–	–
COc1cc(N)c(Cl)cc1C(=O)OCCN1CCC(CNC(=O)CC(C)(C)C)CC1	10	10	–
COc1cc(N)c(Cl)cc1C(=O)OCCN1CCC(CNC(=O)CC(C)C)CC1	20	40	–
COc1cc(N)c(Cl)cc1C(=O)OCCN1CCC(NC(=O)CC(C)C)CC1	< 10	10	–
COc1cc(N)c(Cl)cc1C(=O)OCCN1CCC(NC(=O)CCCc2ccccc2)CC1	20	20	–
COc1cc(N)c(Cl)cc1C(=O)OCCN1CCC(NC(=O)CCCCc2ccccc2)CC1	< 10	–	–
COc1cc(N)c(Cl)cc1C(=O)OCCN1CCC(NC(=O)CC2CCCCC2)CC1	< 10	–	–
COc1cc(N)c(Cl)cc1C(=O)OCCN1CCC(CNC(=O)CCCNS(=O)(=O)c2ccc(-c3ccccc3)cc2)CC1	10	< 10	–
COc1cc(N)c(Cl)cc1C(=O)OCCN1CCC(NC(=O)CCc2cccs2)CC1	10	10	–
COc1cc(N)c(Cl)cc1C(=O)OCCN1CCC(CNC(=O)C(C)C)CC1	20	10	–
